Test results as given in ChEMBL document CHEMBL3407418, “Fragment-based drug discovery of 2-thiazolidinones as BRD4 inhibitors: 2. Structure-based optimization” (J Med Chem, 2015).

Columns and labels:
[1] = Growth inhibition of human MM1S cells after 72 hrs by CellTiter-Glo luminescent cell viability assay; details: MM1.S
[2] = biological target: Bromodomain-containing protein 4 (Homo sapiens, UniProt O60885); test: Inhibition of BRD4(1) (unknown origin) incubated for 4 hrs by (+)-JQ1 fluorescent ligand based fluorescence anisotrophy
HT-29 = test: Growth inhibition of human HT-29 cells after 72 hrs by SRB assay; assay type: functional, cell-based; details: HT-29, 72 h
Summary of the method: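 HT-29 cells are grown in McCoy's 5A with 10% FBS at 37 °C, 5% CO2. DMSO stocks (0.01 mol/L) are diluted in normal saline just before use. Cells are treated in triplicate with gradient concentrations for 72 h at 37 °C.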

MV4-11 = test: Growth inhibition of human MV4-11 cells after 72 hrs by CellTiter-Glo luminescent cell viability assay; details: MV4-11, 72 h
CYP3A4 [3] = biological target: T1, CYP3A4 (Homo sapiens, UniProt P08684); test: Inhibition of CYP3A4 in human liver microsomes at 10 uM preincubated for 5 mins before NADPH addition and measured after 20 mins post NADPH addition; assay type: ADME
T1 sequence (P08684 whole entry): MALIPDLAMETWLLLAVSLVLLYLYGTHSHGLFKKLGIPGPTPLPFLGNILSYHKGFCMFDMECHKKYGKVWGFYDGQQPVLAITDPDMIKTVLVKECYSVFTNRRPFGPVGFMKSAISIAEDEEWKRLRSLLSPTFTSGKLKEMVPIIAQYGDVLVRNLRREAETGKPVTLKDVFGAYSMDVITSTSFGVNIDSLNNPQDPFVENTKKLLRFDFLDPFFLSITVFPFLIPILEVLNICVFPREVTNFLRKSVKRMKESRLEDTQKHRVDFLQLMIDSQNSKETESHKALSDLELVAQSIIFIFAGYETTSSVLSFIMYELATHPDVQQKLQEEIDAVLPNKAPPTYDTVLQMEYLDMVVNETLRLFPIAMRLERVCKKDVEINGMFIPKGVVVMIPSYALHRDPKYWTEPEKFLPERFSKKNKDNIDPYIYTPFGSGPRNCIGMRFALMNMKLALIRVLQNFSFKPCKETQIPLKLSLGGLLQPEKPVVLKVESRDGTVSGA

[4] = Stability in human liver microsomes assessed as clearance at 1 uM pre-incubated for 5 mins followed by NADPH addition and measured after 5 to 30 mins post NADPH addition by LC/MS/MS method; assay type: ADME; details: read-out: CLH
Summary of the method: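 Human liver microsomes (0.5 mg/mL) preincubated with 1 µM compound for 5 min at 37 °C in 0.1 M phosphate pH 7.4 with 1 mmol EDTA and 5 mmol MgCl2. Started with 1 mmol NADPH; sampled at 0, 5, 10 and 30 min. Quenched with equal volume of cold acetonitrile, vortexed, and centrifuged at 10,000 × g.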

CYP2C9 = CYP2C9 (Homo sapiens, UniProt P11712); test: Inhibition of CYP2C9 in human liver microsomes at 10 uM using diclofenac substrate preincubated for 5 mins before NADPH addition and measured after 20 mins post NADPH addition; assay type: ADME; details: liver microsomes, probe diclofenac
Chain of CYP2C9 (P11712 whole entry): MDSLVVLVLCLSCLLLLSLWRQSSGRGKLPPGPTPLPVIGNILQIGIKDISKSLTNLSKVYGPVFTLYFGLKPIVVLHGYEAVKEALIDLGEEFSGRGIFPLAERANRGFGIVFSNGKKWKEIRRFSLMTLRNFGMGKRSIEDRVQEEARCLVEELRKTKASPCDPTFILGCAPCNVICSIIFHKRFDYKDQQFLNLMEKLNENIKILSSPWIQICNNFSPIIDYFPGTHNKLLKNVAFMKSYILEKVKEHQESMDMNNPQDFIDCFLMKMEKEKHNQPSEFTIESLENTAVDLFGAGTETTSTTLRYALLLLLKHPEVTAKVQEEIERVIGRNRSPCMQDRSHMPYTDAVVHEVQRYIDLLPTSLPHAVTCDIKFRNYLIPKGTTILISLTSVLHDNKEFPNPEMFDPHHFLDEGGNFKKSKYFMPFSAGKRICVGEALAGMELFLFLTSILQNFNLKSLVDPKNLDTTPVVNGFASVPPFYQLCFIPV
Summary of the method: (§1)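 Human liver microsomes 0.2 mg/mL, 1 mmol NADPH, 100 mmol phosphate pH 7.4, probe cocktail (10 μM midazolam, 100 μM testosterone, 10 μM dextromethorphan, 20 μM diclofenac, 100 μM phenacetin, 100 μM mephenytoin), test compound 10 μM or PBS; organic solvent <1%. 5 min preincubation at 37 °C, NADPH-generating system start, 20 min reaction; inhibition from metabolite formation relative to PBS.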

CYP3A4 [5] = biological target: T1, CYP3A4; test: Inhibition of CYP3A4 in human liver microsomes at 10 uM using midazolam substrate preincubated for 5 mins before NADPH addition and measured after 20 mins post NADPH addition; assay type: ADME; details: probe midazolam
Summary of the method: as §1

Cytochrome P450 2D6 = Cytochrome P450 2D6 (Homo sapiens, UniProt P10635); test: Time dependent inhibition of CYP2D6 in human liver microsomes at 10 uM using dextromethorphan substrate preincubated for 5 mins before NADPH addition and measured after 20 mins post NADPH addition; assay type: ADME
Chain of Cytochrome P450 2D6 (P10635 whole entry): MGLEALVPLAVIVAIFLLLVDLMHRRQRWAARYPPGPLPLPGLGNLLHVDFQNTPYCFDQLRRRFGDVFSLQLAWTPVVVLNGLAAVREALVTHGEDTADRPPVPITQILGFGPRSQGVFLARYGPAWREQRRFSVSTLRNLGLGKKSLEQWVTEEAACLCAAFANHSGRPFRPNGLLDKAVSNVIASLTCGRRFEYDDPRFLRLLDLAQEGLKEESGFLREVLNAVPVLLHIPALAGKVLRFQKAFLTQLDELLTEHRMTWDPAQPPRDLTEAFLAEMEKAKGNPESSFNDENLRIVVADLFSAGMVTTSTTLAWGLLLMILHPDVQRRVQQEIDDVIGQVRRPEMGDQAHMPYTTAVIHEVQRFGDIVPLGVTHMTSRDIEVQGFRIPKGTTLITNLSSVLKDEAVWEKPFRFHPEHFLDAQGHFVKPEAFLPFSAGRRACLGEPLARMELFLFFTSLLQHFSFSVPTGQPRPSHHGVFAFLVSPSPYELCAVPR

Cytochrome P450 1A2 = biological target: T2, Cytochrome P450 1A2 (Homo sapiens, UniProt P05177); test: Time dependent inhibition of CYP1A2 in human liver microsomes at 10 uM using phenacetin substrate preincubated for 5 mins before NADPH addition and measured after 20 mins post NADPH addition; assay type: ADME
T2 sequence (P05177 whole entry): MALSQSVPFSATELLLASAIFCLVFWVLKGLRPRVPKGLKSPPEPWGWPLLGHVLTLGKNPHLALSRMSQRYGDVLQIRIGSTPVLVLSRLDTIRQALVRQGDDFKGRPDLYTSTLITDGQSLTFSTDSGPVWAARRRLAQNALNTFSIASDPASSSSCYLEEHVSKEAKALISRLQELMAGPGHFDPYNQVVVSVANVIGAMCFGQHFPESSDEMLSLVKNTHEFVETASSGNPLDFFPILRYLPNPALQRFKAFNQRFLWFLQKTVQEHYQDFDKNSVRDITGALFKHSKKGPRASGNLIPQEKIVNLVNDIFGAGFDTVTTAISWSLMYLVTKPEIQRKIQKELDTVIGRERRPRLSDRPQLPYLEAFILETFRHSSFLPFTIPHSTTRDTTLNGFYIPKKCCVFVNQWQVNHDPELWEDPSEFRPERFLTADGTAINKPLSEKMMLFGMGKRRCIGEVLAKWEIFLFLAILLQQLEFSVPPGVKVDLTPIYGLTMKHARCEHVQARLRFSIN

Cytochrome P450 2C19 = Cytochrome P450 2C19 (Homo sapiens, UniProt P33261); test: Time dependent inhibition of CYP2C19 in human liver microsomes at 10 uM using mephenytoin substrate preincubated for 5 mins before NADPH addition and measured after 20 mins post NADPH addition; assay type: ADME
Chain of Cytochrome P450 2C19 (P33261 whole entry): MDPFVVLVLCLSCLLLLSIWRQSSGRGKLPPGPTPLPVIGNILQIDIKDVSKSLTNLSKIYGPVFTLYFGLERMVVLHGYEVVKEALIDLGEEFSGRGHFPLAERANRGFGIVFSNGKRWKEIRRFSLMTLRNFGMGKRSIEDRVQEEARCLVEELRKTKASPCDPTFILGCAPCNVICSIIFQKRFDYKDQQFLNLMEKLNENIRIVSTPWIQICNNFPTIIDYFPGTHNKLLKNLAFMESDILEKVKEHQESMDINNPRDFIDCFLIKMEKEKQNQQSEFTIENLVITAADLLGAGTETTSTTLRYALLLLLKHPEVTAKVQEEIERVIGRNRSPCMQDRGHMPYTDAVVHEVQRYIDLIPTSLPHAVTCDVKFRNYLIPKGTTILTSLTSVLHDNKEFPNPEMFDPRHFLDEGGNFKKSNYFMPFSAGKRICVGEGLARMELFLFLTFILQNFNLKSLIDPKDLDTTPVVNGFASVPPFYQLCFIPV

Cytochrome P450 3A4 = Cytochrome P450 3A4 (Homo sapiens, UniProt P08684); test: Time dependent inhibition of CYP3A4 in human liver microsomes at 10 uM using midazolam substrate preincubated for 5 mins before NADPH addition and measured after 20 mins post NADPH addition; assay type: ADME
Chain of Cytochrome P450 3A4 (P08684 whole entry): as the sequence (P08684 whole entry) above

CYP2C19 = CYP2C19 (Homo sapiens, UniProt P33261); test: Inhibition of CYP2C19 in human liver microsomes at 10 uM using mephenytoin substrate preincubated for 5 mins before NADPH addition and measured after 20 mins post NADPH addition; assay type: ADME; details: probe mephenytoin
Chain of CYP2C19 (P33261 whole entry): as the sequence (P33261 whole entry) above
Summary of the method: as §1

Cytochrome P450 2C9 = Cytochrome P450 2C9 (Homo sapiens, UniProt P11712); test: Time dependent inhibition of CYP2C9 in human liver microsomes at 10 uM using diclofenac substrate preincubated for 5 mins before NADPH addition and measured after 20 mins post NADPH addition; assay type: ADME
Chain of Cytochrome P450 2C9 (P11712 whole entry): as the sequence (P11712 whole entry) above

CYP2D6 = CYP2D6 (Homo sapiens, UniProt P10635); test: Inhibition of CYP2D6 in human liver microsomes at 10 uM using dextromethorphan substrate preincubated for 5 mins before NADPH addition and measured after 20 mins post NADPH addition; assay type: ADME; details: liver microsomes, probe dextromethorphan
Chain of CYP2D6 (P10635 whole entry): as the sequence (P10635 whole entry) above
Summary of the method: as §1

CYP1A2 = biological target: T3, CYP1A2 (Homo sapiens, UniProt P05177); test: Inhibition of CYP1A2 in human liver microsomes at 10 uM using phenacetin substrate preincubated for 5 mins before NADPH addition and measured after 20 mins post NADPH addition; assay type: ADME; details: probe phenacetin
T3 sequence (P05177 whole entry): T2 sequence (P05177 whole entry)
Summary of the method: as §1

[6] = biological target: T4, ATPase family AAA domain-containing protein 2 (Homo sapiens) (UniProt Q6PL18); test: Binding affinity to ATAD2 (unknown origin) assessed as increase in protein melting temperature at 50 umol by real-time PCR system based thermal shift assay
T4 sequence (whole entry): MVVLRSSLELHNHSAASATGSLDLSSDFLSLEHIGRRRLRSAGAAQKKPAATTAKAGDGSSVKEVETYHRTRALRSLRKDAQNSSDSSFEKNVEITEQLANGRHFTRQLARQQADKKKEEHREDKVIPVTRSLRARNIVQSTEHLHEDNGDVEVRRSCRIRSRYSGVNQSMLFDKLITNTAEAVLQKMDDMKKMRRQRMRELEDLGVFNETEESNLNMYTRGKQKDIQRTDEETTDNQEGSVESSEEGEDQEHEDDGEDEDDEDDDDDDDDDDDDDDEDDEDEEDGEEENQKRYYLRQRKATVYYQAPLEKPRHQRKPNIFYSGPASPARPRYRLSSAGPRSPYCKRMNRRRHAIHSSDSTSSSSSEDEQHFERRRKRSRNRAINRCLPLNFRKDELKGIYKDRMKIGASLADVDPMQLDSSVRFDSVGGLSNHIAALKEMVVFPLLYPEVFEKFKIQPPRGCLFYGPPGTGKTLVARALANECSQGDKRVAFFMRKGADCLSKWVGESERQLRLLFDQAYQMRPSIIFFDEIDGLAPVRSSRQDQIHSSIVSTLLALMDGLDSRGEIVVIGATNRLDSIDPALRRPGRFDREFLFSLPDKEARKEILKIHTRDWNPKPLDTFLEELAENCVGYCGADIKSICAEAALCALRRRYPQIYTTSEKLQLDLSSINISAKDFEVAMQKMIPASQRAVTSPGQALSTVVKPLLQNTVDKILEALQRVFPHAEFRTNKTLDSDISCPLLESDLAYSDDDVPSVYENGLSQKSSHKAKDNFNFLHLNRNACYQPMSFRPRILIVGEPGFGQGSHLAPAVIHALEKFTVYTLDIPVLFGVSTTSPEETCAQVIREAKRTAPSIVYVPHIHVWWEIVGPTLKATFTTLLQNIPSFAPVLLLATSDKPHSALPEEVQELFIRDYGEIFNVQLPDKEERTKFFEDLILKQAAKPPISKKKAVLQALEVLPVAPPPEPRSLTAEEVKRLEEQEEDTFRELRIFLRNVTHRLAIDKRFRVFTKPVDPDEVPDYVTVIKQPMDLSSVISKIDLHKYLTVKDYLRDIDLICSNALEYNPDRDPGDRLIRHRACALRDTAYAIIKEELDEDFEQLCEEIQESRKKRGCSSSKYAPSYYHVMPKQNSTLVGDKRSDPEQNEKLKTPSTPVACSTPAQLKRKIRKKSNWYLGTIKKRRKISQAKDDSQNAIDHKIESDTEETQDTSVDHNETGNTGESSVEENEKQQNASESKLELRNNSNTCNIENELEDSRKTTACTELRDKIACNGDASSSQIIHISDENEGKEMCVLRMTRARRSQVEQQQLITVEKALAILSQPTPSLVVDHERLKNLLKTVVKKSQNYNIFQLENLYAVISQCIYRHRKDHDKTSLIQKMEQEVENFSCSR
Summary of the method: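 Bromodomain proteins in 10 mmol HEPES pH 7.5, 500 mmol NaCl at 75 μg/mL final; compound at 50 µmol final; SYPRO Orange probe at 1:1000. Four replicates per protein mixture. Melt curve read on a real-time PCR instrument, heating 25 °C to 99 °C at 1 °C/min under continuous fluorescence reading; binding taken as the rise in protein melting temperature.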

Structure (SMILES)	IC50 [1] [nM]	IC50 [2] [nM]	IC50 (HT-29) [µM]	IC50 (MV4-11) [nM]	further results
Nc1cc(-c2csc(=O)[nH]2)cc(S(=O)(=O)NC2CCCC2)c1	3580	460	6.15	689	
O=c1[nH]c(-c2cccc(S(=O)(=O)NC3CCCCC3)c2)cs1		2060			
O=c1[nH]c(-c2cccc(S(=O)(=O)NC3CCCC3)c2)cs1		1400			
CCCC(=O)Nc1cc(-c2csc(=O)[nH]2)cc(S(=O)(=O)NC2CCCC2)c1C		930	23.5		
O=c1[nH]c(-c2cccc(S(=O)(=O)NCC3CCCO3)c2)cs1 (stereo unspecified)		9310			
O=C(Nc1ccc(-c2csc(=O)[nH]2)cc1S(=O)(=O)NC1CCCC1)C1CC1		800	13		
Cc1c(NC(=O)c2cccs2)cc(-c2csc(=O)[nH]2)cc1S(=O)(=O)NC1CCCC1	4090	790	20.1	602	
O=C(Nc1cc(-c2csc(=O)[nH]2)cc(S(=O)(=O)NC2CCCC2)c1)c1cccs1	3300	110	25.2	272	inhibition at 20 min, 10 µM (CYP3A4 [3]): 34%; microsomal CLint at 1 µM [4]: 64 µL/min/mg; inhibition at 20 min, 10 µM (CYP2C9): 57%; inhibition at 20 min, 10 µM (CYP3A4 [5]): 17%; TDI (Cytochrome P450 2D6): Not Active; TDI (Cytochrome P450 1A2): Not Active; TDI (Cytochrome P450 2C19): Not Active; TDI (Cytochrome P450 3A4): Not Active; inhibition at 20 min, 10 µM (CYP2C19): 46%; TDI (Cytochrome P450 2C9): Not Active; inhibition at 20 min, 10 µM (CYP2D6): 44%; inhibition at 20 min, 10 µM (CYP1A2): 45%
O=c1[nH]c(-c2cccc(S(=O)(=O)NCc3ccccc3)c2)cs1		> 10000			
Nc1ccc(NS(=O)(=O)c2cccc(-c3csc(=O)[nH]3)c2)cc1		8330			
CCCC(=O)Nc1cc(-c2csc(=O)[nH]2)cc(S(=O)(=O)NC2CCCC2)c1	2530	170	13.9	791	
COCC(=O)Nc1ccc(-c2csc(=O)[nH]2)cc1S(=O)(=O)NC1CCCC1	2310	400	24.6	681	
Cc1sc2c(c1C)C(c1ccc(Cl)cc1)=N[C@@H](CC(=O)OC(C)(C)C)c1nnc(C)n1-2	109		0.104	23	inhibition at 20 min, 10 µM (CYP3A4 [3]): 28%; microsomal CLint at 1 µM [4]: 78 µL/min/mg; ΔTm [6]: 1.04 °C; inhibition at 20 min, 10 µM (CYP2C9): 18%; inhibition at 20 min, 10 µM (CYP3A4 [5]): 30%; TDI (Cytochrome P450 2C19): Active; inhibition at 20 min, 10 µM (CYP2C19): 18%; TDI (Cytochrome P450 2C9): Active; inhibition at 20 min, 10 µM (CYP2D6): 2%; inhibition at 20 min, 10 µM (CYP1A2): 2%
O=c1[nH]c(-c2ccc(F)c(S(=O)(=O)NC3CCCC3)c2)cs1		500	35.2		
COc1cc2c(cc1-c1c(C)noc1C)ncc1[nH]c(=O)n([C@H](C)c3ccccn3)c12	299		0.945	119	inhibition at 20 min, 10 µM (CYP3A4 [3]): 22%; inhibition at 20 min, 10 µM (CYP2C9): 33%; inhibition at 20 min, 10 µM (CYP3A4 [5]): 21%; TDI (Cytochrome P450 2D6): Not Active; TDI (Cytochrome P450 1A2): Not Active; TDI (Cytochrome P450 2C19): Not Active; TDI (Cytochrome P450 3A4): Not Active; inhibition at 20 min, 10 µM (CYP2C19): 19%; TDI (Cytochrome P450 2C9): Not Active; inhibition at 20 min, 10 µM (CYP2D6): 18%; inhibition at 20 min, 10 µM (CYP1A2): 18%
O=c1[nH]c(-c2cccc(S(=O)(=O)NC3CCOC3)c2)cs1 (stereo unspecified)		5820			
O=c1[nH]c(-c2cccc(S(=O)(=O)Nc3ccon3)c2)cs1		7340			
O=c1[nH]c(-c2cccc(S(=O)(=O)NC3CC3)c2)cs1		2260			
O=c1[nH]c(-c2ccc(Cl)c(S(=O)(=O)NC3CCCC3)c2)cs1	3370	250	23.7	341	
O=c1[nH]c(-c2cc(Br)cc(S(=O)(=O)NC3CCCC3)c2)cs1		300	57.1		
COc1ccc(NS(=O)(=O)c2cccc(-c3csc(=O)[nH]3)c2)cc1		> 10000			
O=c1[nH]c(-c2ccccc2F)cs1		> 100000			
Cc1c(NC(=O)C2CC2)cc(-c2csc(=O)[nH]2)cc1S(=O)(=O)NC1CCCC1	1760	220	28.5	450	
O=c1[nH]c(-c2cccc(S(=O)(=O)NCCc3cccs3)c2)cs1		> 10000			
